Screens: PubChem BioAssay, The Scripps Research Institute Molecular Screening Center
Rows were chosen to be rich in hits. Some 0.99% of all compounds tested hit in one or more screens of this group.
Fam108B counter: blocks mouse Fam108B hydrolase in RBBP9 counter-screen; 300,000 tested, 0.33% active; inhibition, % at 9.51 µM; recombinant Fam108B, FP-Rh probe fluorescence polarization;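 active = inhibition above the screen mean inhibition plus 3 SD, computed separately per campaign, cut at about 18% in these data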;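 also: inhibitors lower polarization as less probe binds the enzyme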
RBBP9 inhibitor: inhibitors of human serine hydrolase RBBP9. O75884. AID 1515. inhibition, % at 7.94 µM. 220,000 tested, 0.2% active. recombinant RBBP9, FP-Rh probe fluorescence polarization;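 active = inhibition above the campaign mean of all tested compounds plus 3 SD, cut at about 14% in these data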;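 also: plate controls were DMSO wells with RBBP9 for no effect and wells lacking RBBP9 protein for full effect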
Target sequence (O75884 whole entry, looked up): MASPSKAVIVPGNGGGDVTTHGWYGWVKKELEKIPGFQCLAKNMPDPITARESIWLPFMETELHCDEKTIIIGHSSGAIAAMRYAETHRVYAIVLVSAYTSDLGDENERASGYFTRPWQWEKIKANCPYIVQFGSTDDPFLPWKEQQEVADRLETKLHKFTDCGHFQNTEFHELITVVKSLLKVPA
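Measured by – fluorescence polarization · Test system – RBBP9 protein · Input – 2.5 µM RBBP9 dispensing solution, before mixing · Measure – percent inhibition from mP, scaled between DMSO and no-protein wells · Benchmarks – DMSO-treated enzyme wells and wells lacking RBBP9 · Times – preincubation 30 min plus labeling 45 min at 25 °C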
LYPLA2 counter: blocks human lysophospholipase 2, a PME1 counter-screen; O95372; recombinant LYPLA2, FP-Rh probe fluorescence polarization; inhibition, % at 5.9 µM; 320,000 tested, 0.38% active;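 active = inhibition above the screen-wide mean plus 3 SD, limit set per campaign, cut at about 26% in these data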;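 also: 0% = LYPLA2 with DMSO and 100% = wells lacking LYPLA2 enzyme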
Target sequence (O95372 whole entry, looked up): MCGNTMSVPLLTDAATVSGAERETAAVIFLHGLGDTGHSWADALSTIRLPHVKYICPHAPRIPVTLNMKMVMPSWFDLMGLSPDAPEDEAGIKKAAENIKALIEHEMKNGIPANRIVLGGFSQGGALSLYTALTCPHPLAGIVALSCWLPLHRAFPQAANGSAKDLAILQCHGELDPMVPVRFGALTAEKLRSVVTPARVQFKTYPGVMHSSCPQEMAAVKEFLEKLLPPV
LYPLA1 counter: blocks human lysophospholipase 1, a PME1 counter-screen; recombinant LYPLA1, FP-Rh probe fluorescence polarization; inhibition, % at 5.9 µM; 320,000 tested, 0.16% active;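 active = inhibition above the mean of all tested compounds plus 3 SD, set per campaign, cut at about 14% in these data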;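 also: inhibitors block serine hydrolase probe labeling of LYPLA1 so polarization falls; 0% = enzyme with DMSO and 100% = wells lacking LYPLA1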
Target sequence (O75608 whole entry, looked up): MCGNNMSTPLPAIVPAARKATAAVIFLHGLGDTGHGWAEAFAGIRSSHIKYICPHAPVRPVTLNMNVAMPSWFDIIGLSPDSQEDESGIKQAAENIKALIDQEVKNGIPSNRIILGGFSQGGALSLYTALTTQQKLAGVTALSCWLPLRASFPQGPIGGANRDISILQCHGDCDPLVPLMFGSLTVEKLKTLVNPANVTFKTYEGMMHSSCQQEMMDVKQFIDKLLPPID
PME-1 primary: blocks human protein phosphatase methylesterase 1. recombinant PME-1, FP-Rh probe fluorescence polarization. Q9Y570. inhibition, % at 5.9 µM. AID 2130. 320,000 tested, 0.53% active;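 active = inhibition above the campaign mean of all compounds plus 3 SD, cut at about 26% in these data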;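 also: competitive labeling of PME-1 active site by serine hydrolase directed probe; 0% = PME-1 with DMSO and 100% = wells lacking PME-1 enzyme; inhibitors block probe labeling so polarization falls and inhibition rises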
LYPLA2 confirm: counter-screen for PME1 inhibitors: confirmation of human LYPLA2 inhibitors. shares compounds with LYPLA2 counter. recombinant LYPLA2, FP-Rh probe fluorescence polarization. inhibition, % at 5.9 µM. 1,100 tested, 72% active. AID 2232;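 active = mean inhibition across replicates above the hit cutoff set in the primary screen, cut at about 26% in these data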;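 also: blocked labeling of the enzyme by serine hydrolase FP-Rh probe lowers polarization; 0% = enzyme with DMSO and 100% = wells lacking LYPLA2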
LYPLA2 ABPP: LYPLA2 (human) inhibition, late stage results. shares compounds with LYPLA2 counter. rhLYPLA2 in mouse brain proteome, gel ABPP FP-Rh. inhibition, % at 20 µM. 150 tested, 30% active. AID 652029;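 active = inhibition of LYPLA2 enzyme probe labeling above about 50%, limit read from the data; inactive = inhibition below that limit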;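 also: loss of FP-Rh probe labeling of the LYPLA2 gel band measured as band density; 0% = DMSO only control band and 100% = blank gel background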
Starred values were filed as active, the others as inactive; . = no result given.

SMILES	Fam108B counter	RBBP9 inhibitor	LYPLA2 counter	LYPLA1 counter	PME-1 primary	LYPLA2 confirm	others
Cc1c(C(=O)Nc2ccc(S(=O)(=O)Nc3ncccn3)cc2)oc2ccc(Cl)cc12	-6	.	4	-3	-1	.
Cc1cccc(OCCCC(=O)Nc2ccc(Br)cc2)c1	-4	-4	1	-4	-3	.
Cc1ccc(C#N)c(SCc2ccccc2F)n1	-2	-14	13	4	-1	.
COc1ccc(Cl)cc1NC(=O)c1noc(C)c1[N+](=O)[O-]	2	.	28*	-1	3	36*
CC(=O)c1ccc(N2CCN(C(=O)/C=C/c3ccc4ccccc4n3)CC2)cc1	1	2	33*	6	-1	39*
Cc1nn(C)c(C)c1CN(C)C(=O)c1cc2n(n1)C(C(F)(F)F)CC(c1cccs1)N2 (stereo not drawn)	3	-9	26*	-1	0	10
COc1cc(/C=N/NC(=O)c2sc(N)c(C#N)c2C)ccc1O	4	7	-1	-3	13	.
Cn1c(=O)oc2cc(S(=O)(=O)N3CCC(C(=O)N4CCN(c5ccc(F)cc5)CC4)CC3)ccc21	0	.	44*	-2	-1	39*
CC(=O)c1ccc(N2CCN(c3ccc(S(=O)(=O)N4CCN(C)CC4)cn3)CC2)cc1	-3	4	27*	0	2	35*
Cc1cc(C(=O)NN)c2cc(Br)ccc2n1	-1	-11	-4	-2	-1	.
C=CCOc1ccccc1CN1CCC(CO)(CCOc2ccccc2)CC1	-6	-8	-1	1	5	.
COc1ccccc1Oc1ccc2c(c1)C(=O)N(c1cccc(O)c1)C2=O	-4	-8	51*	-9	-5	51*	LYPLA2 ABPP=34
C[Si](C)(C)n1ccnc1	7	.	7	4	-4	.
CCN(CC)C1=CC2=CC(=C(C#N)C#N)CCC2CC1 (stereo not drawn)	0	-1	2	7	7	.
COc1ccc(N2CCN(C(=O)C3CCN(S(=O)(=O)c4ccc5c(c4)oc(=O)n5C)CC3)CC2)cc1	2	.	32*	3	4	41*
COc1ccccc1-c1nnc(SCC(=O)NC2CC2)n1C	.	.	6	1	2	.
O=C(NNc1ccccc1[N+](=O)[O-])Nc1cccc(Cl)c1	5	5	40*	-1	4	46*
CC(C)C(C)N(Cc1cccc(C(=O)O)c1)C(=O)c1ccc2ccccc2n1 (stereo not drawn)	1	.	3	1	0	.
O=C(Cn1cnc2ccccc2c1=O)c1ccc2ccccc2c1	2	3	27*	-1	-2	25
CNC(=O)CS(=O)(=O)CC(=O)Nc1cc(OC(C)C)c(Cl)cc1Cl	10	-3	9	0	-3	.
O=C(c1cc(COc2ccc(F)cc2Cl)on1)N1CCC(c2ccncc2)CC1	1	1	33*	6	4	30*
CCOC(=O)N1CCN(C(=O)c2ccc(Cn3c(=S)[nH]c4cc(C(=O)OC)ccc4c3=O)cc2)CC1	-2	.	29*	3	-5	19
CCCn1c(SCC(N)=O)nnc1-c1ccco1	-3	-2	2	1	4	.
CC(OC(=O)C1=COCCO1)C(=O)Nc1cc(S(=O)(=O)N2CCCCC2)ccc1Cl (stereo not drawn)	-1	-7	-3	-1	-5	.
O=C(O)C1=C[C@@H](c2csc3ccccc23)C[C@@H](OCc2ccc(CO)cc2)O1	4	-6	-1	-1	1	.
SMILES	Fam108B counter	RBBP9 inhibitor	LYPLA2 counter	LYPLA1 counter	PME-1 primary	LYPLA2 confirm	others
C=CCN1C(=O)C(C(C)CC)NC1=S (stereo not drawn)	5	-7	-2	-1	1	.
Cc1ccc(C)c(S(=O)(=O)NCc2ccc(C(=O)N3CCC(Cc4ccccc4)CC3)cc2)c1	-2	-10	45*	-2	-2	47*
CCNC(=S)Nc1ccc(OCc2nc3ccccc3s2)cc1	1	.	-2	-4	2	.
CCOC(=O)N1CCN(CC(=O)Nc2sccc2C#N)CC1	7	-3	45*	10	5	39*
Cc1cc(=O)oc2cc(Oc3ccc(C(N)=O)cc3[N+](=O)[O-])ccc12	6	4	33*	4	5	26*
COc1cc(-c2noc(C)c2C#Cc2ccsc2)cc(OC)c1OC	-4	.	-2	-4	0	.
COc1ccc(NC(=O)CN2CCN(c3nc(-c4cccc(OC)c4)cs3)CC2)cc1	3	-3	33*	1	4	19
CC(=O)Nc1cccc(C(=O)OCC(=O)c2ccc(S(=O)(=O)N3CCCCC3)cc2)c1	2	.	66*	8	-9	62*
O=C(Nc1ccccc1C(=O)O)c1cc(S(=O)(=O)N2CCCCCC2)ccc1Cl	0	.	35*	-4	6	6
O=C(c1ccc(N2CCN(C3CC(=O)N(c4ccc(F)cc4)C3=O)CC2)cc1)c1cccnc1 (stereo not drawn)	2	-6	35*	6	1	32*
Cc1ccc(-c2ccccc2NC(=O)CCl)o1	-3	-11	-9	-3	0	.
CCCCCCCCNC(C)C(O)c1ccc(SC(C)C)cc1 (stereo not drawn)	6	-6	40*	2	3	46*
O=C1C(Nc2ccc(O)cc2)=C/C(=N/S(=O)(=O)c2cccs2)c2ccccc21	.	5	.	.	.	.
O=C(Cc1ccc(S(=O)(=O)N2CCOCC2)s1)N1CCN(c2cccc(C(F)(F)F)c2)CC1	0	.	40*	1	1	48*
CCOC(=O)c1c(C)[nH]c(N=Nc2ccc(C)cc2)c1C	2	-10	-4	-2	3	.
COc1ccc(NC(=O)CCS(=O)(=O)c2cccc3nonc23)cc1Cl	-1	.	4	3	7	.
Cc1ccc(S(=O)(=O)N(C)CC(=O)O/N=C(\N)c2ccc([N+](=O)[O-])cc2)cc1	-5	5	67*	7	-10	58*	LYPLA2 ABPP=0
CC(C)(C)[C@H]1C=C(C(N)=O)O[C@@H](OCc2ccc(CO)cc2)C1	0	-4	3	-1	3	.
Fc1ccc(CSc2ncnc3ccccc23)cc1	0	-8	26*	0	6	26*
CCOc1ccc(C(=O)NC(=S)Nc2ccc(N3CCCCC3)cc2)cc1[N+](=O)[O-]	16	-4	16	-3	9	.
